# Measured values taken from ChEMBL document CHEMBL4665761, “Optimizing the Benefit/Risk of Acetyl-CoA Carboxylase Inhibitors through Liver Targeting” (J Med Chem, 2020).
# Columns and labels:
# [1] = Oral bioavailability in Wistar-Hannover rat plasma at 4 mg/kg and measured up to 24 hrs by LC/MS-MS analysis; format: ADME, organism-based
# In short: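 Plasma concentration–time data, n = 2, averaged. Cmax and Tmax read directly from the data. AUC0–24 by the linear trapezoidal rule. F calculated as dose-normalized AUC PO/IV.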
# [2] = AUC (0 to 24 hrs) in Wistar-Hannover rat plasma at 1 mg/kg, iv and measured up to 24 hrs by LC/MS-MS analysis; format: ADME, organism-based; design: route intravenous, dose 1 mg/kg, time <=24
# In short: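 Male Wistar-Hannover rats (240–350 g) with jugular vein cannulas were given 1 mg/kg IV at 2 mL/kg. Vehicle, depending on compound, was 10% DMSO/90% of 20% sulfobutylether-β-cyclodextrin in water or 10% DMSO/30% PEG400/60% water. AUC0–24 came from plasma concentration–time data by the linear trapezoidal rule, averaged for n = 2. Lower detection limit was 1 ng/mL.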
# [3] = Half life in Wistar-Hannover rat plasma at 1 mg/kg, iv and measured up to 24 hrs by LC/MS-MS analysis; format: ADME, organism-based
# In short: (§1)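 Male Wistar-Hannover rats (240–350 g) with jugular vein cannulas, dosed 1 mg/kg IV (2 mL/kg) or PO. IV vehicle was 10% DMSO/90% of 20% sulfobutylether-β-cyclodextrin in water, or 10% DMSO/30% PEG400/60% water. Plasma was analysed by LC-MS/MS. Parameters come from plasma concentration–time data, n = 2: Cmax observed directly, AUC0-24 by the linear trapezoidal rule, CL = IV dose/AUC, Vss = dose/(AUC × elimination rate constant).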
# [4] = Apparent volume of distribution at steady state in Wistar-Hannover rat plasma at 1 mg/kg, iv and measured up to 24 hrs by LC/MS-MS analysis; format: ADME, organism-based; settings: read-out: Vdss(app); in short: as §1
# [5] = Clearance in Wistar-Hannover rat plasma at 1 mg/kg, iv and measured up to 24 hrs by LC/MS-MS analysis; format: ADME, organism-based; in short: as §1
# [6] = Metabolic intrinsic clearance in human hepatocytes assessed per million cells incubated for 2 hrs; format: ADME, cell-based, Hepatocyte; settings: read-out: CLH
# In short: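 Cryopreserved human hepatocytes incubated for 2 h. In vitro half-lives scaled to intrinsic clearance, expressed per 10^6 cells.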
# [7] = Octanol-water partition coefficient, logD of compound at pH 7.4 at 0.5 to 2 mg incubated for 1 hr by HPLC based shake-flask method; format: physicochemical; settings: dose 0.5-2 mg
# In short: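 Shake-flask octanol/water partition at pH 7.4.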
# [8] = Apparent permeability in MCDKII-LE cells at 2 uM incubated for 30 mins; format: ADME, cell-based, Canis lupus familiaris, MDCKII-LE; settings: dog, MDCK
# In short: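 MDCK-LE (low-efflux) cell monolayers with a 30 min pre-incubation. Read-out is apparent passive permeability (Papp, 10^-6 cm/s).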
# Acetyl-CoA carboxylase 2 = Acetyl-CoA carboxylase 2 (Homo sapiens, UniProt O00763); assay: Inhibition of recombinant human ACC2 using acetyl coA as substrate incubated for 1 hr by transcreener fluorescence polarization assay
# In short: (§2)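 Recombinant human enzyme, Transcreener assay run per an earlier protocol. IC50 is the geometric mean of at least three replicates, also given as pIC50 ± SD.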
# Acetyl-CoA carboxylase 1 = Acetyl-CoA carboxylase 1 (Homo sapiens, UniProt Q13085); assay: Inhibition of recombinant human ACC1 using acetyl coA as substrate incubated for 1 hr by transcreener fluorescence polarization assay; in short: as §2
# [9] = Fraction unbound in rat liver by equilibrium dialysis method
# Rattus norvegicus = species on record: Rattus norvegicus; assay: Fraction unbound in rat plasma by equilibrium dialysis method
# TK6 = assay: Genotoxicity in human TK6 cells in presence of (aroclor-induced rat liver S9 fraction/NADPH by micronucleus test; format: toxicity, cell-based
# In short: (§3)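 In vitro micronucleus assay in Chinese hamster ovary or TK6 cells, run with and without metabolic activation by aroclor-induced rat liver S9 fraction plus NADPH.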
# CHO = assay: Genotoxicity in CHO cells by micronucleus test; format: toxicity, cell-based, Cricetulus griseus; settings: chinese hamster; in short: as §3
# [10] = Genotoxicity in Salmonella typhimurium TA100 by Ames test; format: toxicity; settings: salmonella enterica subsp. enterica serovar typhimurium
# In short: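 Ames test in Salmonella strains TA98, TA100, TA1535 and TA1537, run with and without aroclor-induced rat liver S9 plus NADPH.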
# [11] = target: Solute carrier organic anion transporter family member 1B3 (Homo sapiens, UniProt Q9NPD5); assay: Inhibition of human OATP1B3 expressed in HEK293 cells n presence of rosuvastatin; format: cell-based
# [12] = target: UDP-glucuronosyltransferase 2B7 (Homo sapiens, UniProt P16662); assay: Inhibition of UGT2B7 in human liver microsomes incubated for 60 mins in presence of UDPGA by LC-MS/MS analysis; format: ADME
# [13] = target: UDP-glucuronosyltransferase 1A9 (Homo sapiens, UniProt O60656); assay: Inhibition of UGT1A9 in human liver microsomes incubated for 30 mins in presence of UDPGA by LC-MS/MS analysis; format: ADME
# Cytochrome P450 2D6 = Cytochrome P450 2D6 (Homo sapiens, UniProt P10635); assay: inhibition of CYP2D6 in human liver microsomes; format: ADME
# [14] = Fraction unbound in human plasma by equilibrium dialysis method; format: ADME, cell-free
# [15] = Drug uptake in human hepatocytes assessed as ratio of active uptake intrinsic clearance to passive diffusion clearance at 1 uM up to 15 mins by LC-MS/MS analysis; format: ADME, cell-based, Hepatocyte; settings: 0.25 h
# [16] = Inhibition of rat ACC2 using acetyl-CoA as substrate incubated for 20 mins in presence of [14C]O3 by liquid scintillation counting method
# In short: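 Purified rat isozyme in a 96-well radioenzymatic assay measuring incorporation of [14C]-bicarbonate into [14C]-malonyl-CoA. Dose-response run at saturating ATP, where IC50 approximates Ki for uncompetitive inhibitors.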
# [17] = Drug recovery in bile duct-cannulated Wistar-Hannover rat bile at 1 mg/kg, iv and measured up to 24 hrs by LC/MS-MS analysis; format: ADME, organism-based; settings: read-out: Drug recovery
# In short: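 Rats received a 1 mg/kg IV dose. Bile was pooled over 0–24 h and analysed for unchanged parent.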
# [18] = Thermodynamic solubility of the compound at pH 6.5 after 24 hrs; format: physicochemical; settings: buffer, read-out: Therm_solubility
# [19] = Clearance in cynomolgus monkey plasma at 1 mg/kg, iv and measured up to 72 hrs by LC/MS-MS analysis; format: ADME, organism-based, Macaca fascicularis
# In short: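 Cynomolgus monkeys dosed 1 mg/kg IV as the tris salt in 2% N-methylpyrrolidone/98% sulfobutylether-β-cyclodextrin (12.5%) in 50 mM TRIS, pH 8.0, or PO as the tris salt. Plasma was analysed by LC-MS/MS, n = 2. CL = IV dose/AUC; Vss = dose/(AUC × elimination rate constant); Cmax taken from observed data.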
# [20] = Ratio of drug uptake in Wistar-Hannover rat unbound liver to plasma concentration at 10 mg/kg, po after 6 hrs by LC/MS-MS analysis; format: ADME, organism-based; settings: other tissue
# In short: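 Male Wistar-Hannover rats (n = 2 or 3) dosed orally as a suspension in 0.5% methyl cellulose with 0.1% Tween 80. Total plasma and liver concentrations taken 6 h post-dose. Converted to unbound values using fraction unbound in plasma and liver from equilibrium dialysis. Kpu,u = ratio of mean free liver to free plasma concentration.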
# [21] = Fraction unbound in monkey liver by equilibrium dialysis method; format: ADME, tissue-based, Macaca mulatta; settings: rhesus monkey
# In short: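 Fraction unbound in plasma and liver tissue was determined by equilibrium dialysis.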
# Sequence of Acetyl-CoA carboxylase 2 (O00763 whole entry): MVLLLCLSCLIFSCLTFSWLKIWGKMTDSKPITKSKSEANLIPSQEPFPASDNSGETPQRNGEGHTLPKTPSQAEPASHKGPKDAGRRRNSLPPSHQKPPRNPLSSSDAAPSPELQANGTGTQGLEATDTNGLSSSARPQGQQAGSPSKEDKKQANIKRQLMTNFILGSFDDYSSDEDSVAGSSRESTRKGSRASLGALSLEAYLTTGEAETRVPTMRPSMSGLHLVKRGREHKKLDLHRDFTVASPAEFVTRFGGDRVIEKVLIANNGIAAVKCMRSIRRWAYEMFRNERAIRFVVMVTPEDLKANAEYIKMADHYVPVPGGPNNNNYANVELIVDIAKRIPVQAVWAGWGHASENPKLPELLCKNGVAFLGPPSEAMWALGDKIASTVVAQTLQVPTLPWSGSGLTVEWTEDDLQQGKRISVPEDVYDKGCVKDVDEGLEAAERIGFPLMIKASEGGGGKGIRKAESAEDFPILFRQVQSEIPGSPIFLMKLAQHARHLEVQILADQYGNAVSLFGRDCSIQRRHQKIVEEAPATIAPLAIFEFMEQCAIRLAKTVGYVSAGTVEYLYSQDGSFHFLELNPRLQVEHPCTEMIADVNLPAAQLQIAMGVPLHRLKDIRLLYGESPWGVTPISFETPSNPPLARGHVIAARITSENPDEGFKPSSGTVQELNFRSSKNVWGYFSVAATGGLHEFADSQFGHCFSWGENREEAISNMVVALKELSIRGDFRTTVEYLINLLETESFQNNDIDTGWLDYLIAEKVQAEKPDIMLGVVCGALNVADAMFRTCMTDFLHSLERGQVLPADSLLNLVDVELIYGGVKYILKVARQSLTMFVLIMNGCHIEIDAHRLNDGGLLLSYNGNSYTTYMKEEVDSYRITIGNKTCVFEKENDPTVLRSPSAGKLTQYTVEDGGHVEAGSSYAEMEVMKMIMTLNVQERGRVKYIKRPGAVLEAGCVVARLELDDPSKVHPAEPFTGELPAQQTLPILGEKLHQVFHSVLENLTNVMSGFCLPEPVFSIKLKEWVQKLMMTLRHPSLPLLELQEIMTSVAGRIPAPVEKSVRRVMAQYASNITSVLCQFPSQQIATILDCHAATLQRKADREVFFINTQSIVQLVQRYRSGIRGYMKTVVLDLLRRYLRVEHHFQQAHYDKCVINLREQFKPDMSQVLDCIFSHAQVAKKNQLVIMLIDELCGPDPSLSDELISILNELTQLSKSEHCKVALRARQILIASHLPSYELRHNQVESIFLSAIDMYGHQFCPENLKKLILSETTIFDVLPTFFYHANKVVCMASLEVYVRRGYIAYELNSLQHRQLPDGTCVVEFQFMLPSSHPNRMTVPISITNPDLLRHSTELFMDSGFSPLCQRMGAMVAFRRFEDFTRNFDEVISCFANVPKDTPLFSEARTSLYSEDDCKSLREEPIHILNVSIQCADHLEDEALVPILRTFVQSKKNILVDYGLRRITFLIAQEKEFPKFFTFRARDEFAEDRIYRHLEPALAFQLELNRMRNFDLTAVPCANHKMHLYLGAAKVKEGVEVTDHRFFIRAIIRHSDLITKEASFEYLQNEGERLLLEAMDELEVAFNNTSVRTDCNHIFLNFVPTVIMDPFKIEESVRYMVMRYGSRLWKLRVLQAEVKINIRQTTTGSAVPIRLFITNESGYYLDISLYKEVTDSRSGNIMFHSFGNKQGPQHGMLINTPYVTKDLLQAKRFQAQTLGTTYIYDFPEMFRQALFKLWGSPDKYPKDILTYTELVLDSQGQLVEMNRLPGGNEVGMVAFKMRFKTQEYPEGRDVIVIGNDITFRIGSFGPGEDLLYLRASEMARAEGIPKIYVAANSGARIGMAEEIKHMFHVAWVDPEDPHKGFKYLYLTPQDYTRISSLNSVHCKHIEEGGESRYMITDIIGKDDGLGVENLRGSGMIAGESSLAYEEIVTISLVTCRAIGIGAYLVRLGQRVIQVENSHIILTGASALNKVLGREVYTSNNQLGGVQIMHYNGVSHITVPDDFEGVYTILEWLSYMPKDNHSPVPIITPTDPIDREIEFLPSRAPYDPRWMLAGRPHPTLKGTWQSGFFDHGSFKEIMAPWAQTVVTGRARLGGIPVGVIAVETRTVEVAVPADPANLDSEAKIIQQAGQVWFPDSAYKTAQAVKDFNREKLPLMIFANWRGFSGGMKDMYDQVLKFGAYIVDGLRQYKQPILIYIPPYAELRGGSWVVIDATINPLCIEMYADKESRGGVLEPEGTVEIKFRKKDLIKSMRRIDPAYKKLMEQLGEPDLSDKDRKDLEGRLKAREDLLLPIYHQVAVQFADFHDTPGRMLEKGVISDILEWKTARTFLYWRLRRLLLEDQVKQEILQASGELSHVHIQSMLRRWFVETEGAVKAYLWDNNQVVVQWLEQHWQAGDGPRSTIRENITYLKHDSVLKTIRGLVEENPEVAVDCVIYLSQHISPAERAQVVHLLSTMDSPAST
# Sequence of UDP-glucuronosyltransferase 1A9 (O60656 whole entry): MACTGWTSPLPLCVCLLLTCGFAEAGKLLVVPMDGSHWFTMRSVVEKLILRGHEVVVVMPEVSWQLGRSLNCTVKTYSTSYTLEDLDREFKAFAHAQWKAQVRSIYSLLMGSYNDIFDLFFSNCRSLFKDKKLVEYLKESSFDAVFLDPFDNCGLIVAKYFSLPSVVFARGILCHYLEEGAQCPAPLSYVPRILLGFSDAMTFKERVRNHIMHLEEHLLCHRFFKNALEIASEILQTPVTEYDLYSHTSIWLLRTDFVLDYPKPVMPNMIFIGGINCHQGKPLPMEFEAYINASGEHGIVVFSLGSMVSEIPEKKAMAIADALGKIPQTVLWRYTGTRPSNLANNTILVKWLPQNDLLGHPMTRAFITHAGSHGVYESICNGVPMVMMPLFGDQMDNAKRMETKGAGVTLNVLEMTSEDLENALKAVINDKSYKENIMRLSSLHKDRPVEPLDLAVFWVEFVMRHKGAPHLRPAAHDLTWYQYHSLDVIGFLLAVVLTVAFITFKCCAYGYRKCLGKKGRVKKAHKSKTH
# Sequence of UDP-glucuronosyltransferase 2B7 (P16662 whole entry): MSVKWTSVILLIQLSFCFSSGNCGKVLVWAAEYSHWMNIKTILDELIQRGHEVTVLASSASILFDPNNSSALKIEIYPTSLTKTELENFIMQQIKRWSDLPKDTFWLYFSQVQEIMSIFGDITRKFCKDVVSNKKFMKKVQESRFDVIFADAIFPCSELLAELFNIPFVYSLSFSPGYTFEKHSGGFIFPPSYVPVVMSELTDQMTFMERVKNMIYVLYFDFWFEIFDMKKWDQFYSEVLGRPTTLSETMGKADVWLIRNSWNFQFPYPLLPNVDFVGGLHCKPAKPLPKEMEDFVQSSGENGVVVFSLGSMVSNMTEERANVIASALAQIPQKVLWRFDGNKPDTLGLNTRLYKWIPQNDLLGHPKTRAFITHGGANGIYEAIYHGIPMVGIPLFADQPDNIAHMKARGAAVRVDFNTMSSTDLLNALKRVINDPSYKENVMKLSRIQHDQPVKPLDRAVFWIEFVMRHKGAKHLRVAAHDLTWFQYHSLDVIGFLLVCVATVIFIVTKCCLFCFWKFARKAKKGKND
# Sequence of Solute carrier organic anion transporter family member 1B3 (Q9NPD5 whole entry): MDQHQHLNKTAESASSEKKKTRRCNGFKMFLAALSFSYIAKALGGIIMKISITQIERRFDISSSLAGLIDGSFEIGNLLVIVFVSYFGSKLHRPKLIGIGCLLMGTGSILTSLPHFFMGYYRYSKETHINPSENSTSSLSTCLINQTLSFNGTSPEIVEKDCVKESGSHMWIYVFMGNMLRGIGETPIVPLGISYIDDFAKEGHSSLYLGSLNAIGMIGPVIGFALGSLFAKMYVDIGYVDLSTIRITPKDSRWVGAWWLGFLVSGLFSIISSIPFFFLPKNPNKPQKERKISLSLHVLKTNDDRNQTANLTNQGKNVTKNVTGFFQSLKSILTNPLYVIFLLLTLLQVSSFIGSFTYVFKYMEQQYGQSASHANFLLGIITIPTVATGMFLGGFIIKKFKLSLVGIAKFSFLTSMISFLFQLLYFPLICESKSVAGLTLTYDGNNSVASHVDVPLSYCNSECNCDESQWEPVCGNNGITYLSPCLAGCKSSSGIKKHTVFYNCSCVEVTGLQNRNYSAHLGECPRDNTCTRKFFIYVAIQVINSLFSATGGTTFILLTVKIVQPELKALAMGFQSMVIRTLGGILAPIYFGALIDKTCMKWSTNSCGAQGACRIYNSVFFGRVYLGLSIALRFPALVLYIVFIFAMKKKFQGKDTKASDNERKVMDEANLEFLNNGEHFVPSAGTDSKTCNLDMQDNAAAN
# Sequence of Cytochrome P450 2D6 (P10635 whole entry): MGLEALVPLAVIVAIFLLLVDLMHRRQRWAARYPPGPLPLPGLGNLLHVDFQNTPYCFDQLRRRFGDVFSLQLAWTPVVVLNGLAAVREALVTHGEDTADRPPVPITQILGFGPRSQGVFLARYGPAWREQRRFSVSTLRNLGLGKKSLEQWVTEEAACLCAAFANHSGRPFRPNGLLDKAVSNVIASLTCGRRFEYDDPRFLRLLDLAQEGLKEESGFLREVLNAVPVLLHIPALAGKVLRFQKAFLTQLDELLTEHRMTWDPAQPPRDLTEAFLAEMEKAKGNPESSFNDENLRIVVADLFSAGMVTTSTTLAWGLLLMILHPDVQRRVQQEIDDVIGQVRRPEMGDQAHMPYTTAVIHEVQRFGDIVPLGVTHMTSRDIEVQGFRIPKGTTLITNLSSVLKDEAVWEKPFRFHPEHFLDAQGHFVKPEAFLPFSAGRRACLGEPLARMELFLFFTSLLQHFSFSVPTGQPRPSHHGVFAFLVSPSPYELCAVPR
SMILES,AUC(0-t) [2] [ng·h/mL],half-life [3] [h],Vd [4] [L/kg],clearance [5] [mL/min/kg],hepatocyte CLint [6] [µL/min/1e6 cells],logD at 1 h [7],"Papp at 0.5 h, 2 µM [8] [×10⁻⁶ cm/s]",IC50 (Acetyl-CoA carboxylase 2) [nM],IC50 (Acetyl-CoA carboxylase 1) [nM],fraction unbound [9],fraction unbound (Rattus norvegicus),also measured
COc1cc(C(=O)N2CCC3(CC2)CC(=O)c2nn(C(C)(C)C)cc2O3)cc(-c2ccc(C(=O)O)cc2)n1,299,3.5,4.1,54.5,< 3,0.5,2,13,22,0.07,0.17,bioavailability [1]: 27%
COc1cc(C(=O)N2CCC3(CC2)CC(=O)c2c(cnn2C(C)C)C3)cc(-c2ccc(C(=O)O)cc2)n1 [CLESACOSTAT],965,8.6,7.2,16,< 3,1.1,14,26,33,0.066,0.0392,Activity (TK6): Non-Toxic; Activity (CHO): Non-Toxic; Activity [10]: Non-Toxic; IC50 [11]: 137000 nM; IC50 [12]: > 20000 nM; IC50 [13]: > 20000 nM; IC50 (Cytochrome P450 2D6): > 50000 nM; fraction unbound [14]: 0.006; Ratio [15]: 8.7; IC50 [16]: 8.24 nM; dose excreted at 24 h [17]: 12%; solubility thermodynamic at 24 h [18]: 36 µM; clearance [19]: 1.3 mL/min/kg; Ratio [20]: 132; fraction unbound [21]: 0.15
